Active and inactive are the calls of the source. No cut-off for these calls is given here.
What was measured:
Mus musculus [1] = assay: Analgesic activity in Swiss albino mouse assessed as inhibition of acetic acid-induced writhing at 5 mg/kg, ip administered 30 mins prior to acetic acid challenge and measured after 30 mins relative to control; format: functional; set-up: scale not given: the % may be the effect or the level left; conditions: time 60 min, 1 h
Summary of the method: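 Mice pretreated i.p. with indomethacin (10 mg/kg) or test compound (5 mg/kg) 30 min before 0.6% v/v acetic acid injection. Control group also received acetic acid. Animals placed in a transparent box and abdominal writhings counted for 30 min. Six animals per group, one-way ANOVA with Tukey's test, mean ± SEM.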

Mus musculus [2] = assay: Antiinflammatory activity against Swiss albino mouse assessed as reduction in carragenan-induced paw edema at 0.5 mg/kg treated 30 mins prior to carrageenan challenge and measured upto 360 mins relative to control; format: functional; set-up: scale not given: the % may be the effect or the level left; conditions: time 390 min, 6.5 h
Summary of the method: (§1)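 100 μL freshly prepared 1% carrageenan injected into the subplantar hind paw, with indomethacin (10 mg/kg) or test compound given 30 min before. Dose–response arm used 0.5, 2.5, 5, 10, 20 mg/kg. Six animals per group. Paw thickness (mm) read at 15, 30, 60, 120, 180, 240, 300, 360 min. Result expressed as % decrease versus control.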

Mus musculus [3] = assay: Antiinflammatory activity against Swiss albino mouse assessed as reduction in carragenan-induced paw edema at 5 mg/kg treated 30 mins prior to carrageenan challenge and measured upto 360 mins relative to control; format: functional; set-up: scale not given: the % may be the effect or the level left; conditions: time 390 min, 6.5 h; summary of the method: as §1
Mus musculus [4] = assay: Antiinflammatory activity against Swiss albino mouse assessed as reduction in carragenan-induced paw edema at 10 mg/kg treated 30 mins prior to carrageenan challenge and measured upto 360 mins relative to control; format: functional; set-up: scale not given: the % may be the effect or the level left; conditions: time 390 min, 6.5 h; summary of the method: as §1
[5] = Half life in Swiss albino mouse at 10 mg/kg, ip measured upto 24 hrs by LC-MS analysis; format: ADME, organism-based; conditions: in vivo
Summary of the method: (§2)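 Swiss albino mice (25−35 g), either sex, 10 groups of three. 10 mg/kg suspended in 0.1% CMC, given i.p. Ketamine anaesthesia (50 mg/kg i.p.). Jugular vein blood taken at 30, 45, 60 min and 2, 3, 4, 6, 8, 11, 24 h into heparinised tubes, triplicate samples per time point.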

[6] = Tmax in Swiss albino mouse at 10 mg/kg, ip measured upto 24 hrs by LC-MS analysis; format: ADME, organism-based; conditions: in vivo; summary of the method: as §2
[7] = Cmax in Swiss albino mouse at 10 mg/kg, ip measured upto 24 hrs by LC-MS analysis; format: ADME, organism-based; set-up: route intraperitoneal, dose 10 mg/kg, time <=24; conditions: in vivo; summary of the method: as §2
[8] = molecular target: T1, Prostaglandin G/H synthase 1 (Ovis aries) (UniProt P05979); assay: Binding affinity to ovine COX-1 assessed as change in entropy by isothermal titration calorimetry
T1 sequence (whole entry): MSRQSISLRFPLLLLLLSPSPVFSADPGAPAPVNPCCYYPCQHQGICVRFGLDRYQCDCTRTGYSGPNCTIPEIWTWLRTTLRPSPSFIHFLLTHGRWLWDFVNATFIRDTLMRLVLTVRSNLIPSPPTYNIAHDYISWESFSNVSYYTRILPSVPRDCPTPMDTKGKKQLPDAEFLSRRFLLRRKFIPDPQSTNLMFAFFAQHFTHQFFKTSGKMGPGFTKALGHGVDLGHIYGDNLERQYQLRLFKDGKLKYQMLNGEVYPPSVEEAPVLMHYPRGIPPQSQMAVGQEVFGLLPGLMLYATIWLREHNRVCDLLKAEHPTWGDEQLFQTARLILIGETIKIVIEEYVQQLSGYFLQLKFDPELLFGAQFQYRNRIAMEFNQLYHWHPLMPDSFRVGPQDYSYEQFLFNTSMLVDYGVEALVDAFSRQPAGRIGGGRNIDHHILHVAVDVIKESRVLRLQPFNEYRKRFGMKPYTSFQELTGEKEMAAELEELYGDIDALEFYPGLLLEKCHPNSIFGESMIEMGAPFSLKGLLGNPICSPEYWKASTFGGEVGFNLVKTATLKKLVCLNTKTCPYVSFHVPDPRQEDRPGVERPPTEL
Summary of the method: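 ITC at 25 °C in 0.1 M Tris buffer. Ligand at 100 μM in DMSO:Tris (1:9) titrated from a syringe stirred at 500 rpm into enzyme in the sample cell, 120 s spacing. 40 × 1 μL injections, except COX-1 at 20 × 2 μL. Buffer-only control titrations were subtracted.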

Albumin [9] = molecular target: T2, Albumin (Homo sapiens, UniProt P02768); assay: Binding affinity to HSA assessed as association constant at equilibrium by isothermal titration calorimetry
Albumin [10] = molecular target: T2, Albumin; assay: Binding affinity to HSA assessed as change in entropy by isothermal titration calorimetry
Summary of the method: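 Isothermal titration calorimetry at 25 °C. Ligand at 100 μM in DMSO:0.1 M Tris buffer (1:9), loaded in the syringe and stirred at 500 rpm. HSA (0.05 g per mL Tris buffer) placed in the sample cell. Forty 1 μL injections at 120 s intervals. Heats corrected with control titrations: ligand into buffer, and buffer into protein. Binding parameters fitted with a single-site model (Q = nΘMtΔHVo).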

Mus musculus [11] = assay: Analgesic activity in Swiss albino mouse assessed as inhibition of acetic acid-induced writhing at 5 mg/kg, ip preincubated for 30 mins with L-NIL followed by compound addition for 30 mins prior to acetic acid challenge and measured after 30 mins; format: functional, organism-based; conditions: time 60.0 min
[12] = molecular target: T1, Prostaglandin G/H synthase 1 (Ovis aries)
[13] = molecular target: T3, Prostaglandin G/H synthase 2 (Homo sapiens) (UniProt P35354)
T3 sequence (whole entry): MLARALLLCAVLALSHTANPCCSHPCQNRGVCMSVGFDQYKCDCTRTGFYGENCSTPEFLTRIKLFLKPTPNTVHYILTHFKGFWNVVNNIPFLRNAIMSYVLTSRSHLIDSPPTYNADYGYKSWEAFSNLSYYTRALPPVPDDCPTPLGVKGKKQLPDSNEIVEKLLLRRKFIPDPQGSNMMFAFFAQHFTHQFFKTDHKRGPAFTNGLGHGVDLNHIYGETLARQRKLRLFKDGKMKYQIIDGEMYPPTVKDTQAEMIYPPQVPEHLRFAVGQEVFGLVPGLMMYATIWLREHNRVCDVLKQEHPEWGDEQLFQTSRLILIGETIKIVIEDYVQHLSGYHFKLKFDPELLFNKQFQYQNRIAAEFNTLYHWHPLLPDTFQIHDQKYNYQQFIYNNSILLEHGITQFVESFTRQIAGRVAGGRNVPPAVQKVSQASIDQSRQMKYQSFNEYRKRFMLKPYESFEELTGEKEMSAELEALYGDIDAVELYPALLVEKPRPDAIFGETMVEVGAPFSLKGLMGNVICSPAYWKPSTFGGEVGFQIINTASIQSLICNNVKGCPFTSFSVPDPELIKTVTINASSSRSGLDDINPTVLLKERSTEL

Glycine max [14] = system: Glycine max
[15] = molecular target: T1, Prostaglandin G/H synthase 1 (Ovis aries); remark: listed apart in the source
Glycine max [16] = system: Glycine max; remark: listed apart in the source
[17] = molecular target: T3, Prostaglandin G/H synthase 2 (Homo sapiens); remark: listed apart in the source
[18] = molecular target: T1, Prostaglandin G/H synthase 1 (Ovis aries); remark: listed apart in the source

T2 sequence (P02768 whole entry): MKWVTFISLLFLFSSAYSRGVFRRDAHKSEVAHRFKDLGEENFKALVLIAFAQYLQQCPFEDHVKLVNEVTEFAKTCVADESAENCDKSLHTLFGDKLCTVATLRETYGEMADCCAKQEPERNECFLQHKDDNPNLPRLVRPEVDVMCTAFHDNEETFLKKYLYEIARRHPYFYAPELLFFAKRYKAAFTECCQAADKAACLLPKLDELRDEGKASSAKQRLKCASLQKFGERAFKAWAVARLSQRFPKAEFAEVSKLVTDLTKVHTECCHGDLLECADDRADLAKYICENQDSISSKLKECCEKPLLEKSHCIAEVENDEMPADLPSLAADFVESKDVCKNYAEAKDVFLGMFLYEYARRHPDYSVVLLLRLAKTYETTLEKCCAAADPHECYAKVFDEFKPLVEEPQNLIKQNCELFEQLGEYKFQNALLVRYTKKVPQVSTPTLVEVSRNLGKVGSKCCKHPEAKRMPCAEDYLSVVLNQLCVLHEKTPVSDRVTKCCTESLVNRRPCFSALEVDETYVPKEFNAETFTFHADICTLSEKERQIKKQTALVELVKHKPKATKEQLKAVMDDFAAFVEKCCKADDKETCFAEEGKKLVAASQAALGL

half-life [5]: 8.74 h | Tmax [6]: 1 h | Cmax [7]: 26000 ng/mL | TdeltaS [8]: -595 kcal/mol | Ka (Albumin [9]): 11800 M⁻¹ | TdeltaS (Albumin [10]): -258 kcal/mol | Ka [12]: 1.64 10^3/M | Ka [13]: 6.07 10^5/M | Ka (Glycine max [14]): 1.33 10^5/M | deltaH [15]: -600 kcal/mol | deltaH (Glycine max [16]): -9.99 kcal/mol | TdeltaS [17]: -2.57 kcal/mol | deltaG [18]: -5.02 kcal/mol
Compound: O=C(O)Cn1nncc1CO[C@@H](C(=O)O)[C@@H](OCc1cnnn1CC(=O)O)C(=O)O
Activity (Mus musculus [1]): 65% | Activity (Mus musculus [2]): 2% | Activity (Mus musculus [3]): 32.6% | Activity (Mus musculus [4]): 36.5% | Activity (Mus musculus [11]): Active
